Assay [1] relates to HepG2. In words: Cytotoxicity against human HepG2 cells after 48 hrs by sulforhodamine B assay. The format is functional, cell-based. The note with it: HepG2, 48 h. The essentials:
(§1)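 Cells seeded at 10^4 per well, left 24 h to attach, then exposed to 0, 12.5, 25, 50 […] as printed, triplicate wells per dose, 48 h at 37 °C, 5% CO2. Fixed, stained with sulforhodamine B, excess dye removed with acetic acid, bound dye taken up in Tris EDTA and read on an ELISA reader. IC50 from survival curve of surviving fraction against concentration.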
On the technique in general: The SRB assay estimates cell density from bound dye.

The subject of assay [2] is MCF7. The assay can be described thus: Cytotoxicity against human MCF7 cells after 48 hrs by sulforhodamine B assay. It counts as functional, cell-based. The settings on record: MCF7, 48 h. The essentials: as §1
The subject of assay [3] is HepG2. In words: Inhibition of protein tyrosine kinase in human HepG2 cells assessed as change in TRK level at cytotoxic IC50 level incubated for 24 hrs by ELISA method. It counts as cell-based. Also on record: scale not given: the % may be the effect or the level left. Summed up: (§2)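 Cells kept in DMEM with 10% heat-inactivated fetal calf serum plus penicillin/streptomycin at 37 °C, 5% CO2. […] Cells homogenized in saline. TRK measured by double-antibody sandwich ELISA, OD 450 nm, read against a standard curve in triplicate. Percent inhibition relative to DMSO-treated control cells.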

In assay [4] the test system is MCF7. In words: Inhibition of protein tyrosine kinase in human MCF7 cells assessed as change in TRK level at cytotoxic IC50 level incubated for 24 hrs by ELISA method. It counts as cell-based. Set-up: scale not given: the % may be the effect or the level left. Summed up:
as §2
Background: In an ELISA, binding on a coated surface is turned into a signal by an enzyme label.

In assay [5] the target is T1, Prostaglandin G/H synthase 1 (Ovis aries, UniProt P05979).
T1 sequence (P05979 whole entry): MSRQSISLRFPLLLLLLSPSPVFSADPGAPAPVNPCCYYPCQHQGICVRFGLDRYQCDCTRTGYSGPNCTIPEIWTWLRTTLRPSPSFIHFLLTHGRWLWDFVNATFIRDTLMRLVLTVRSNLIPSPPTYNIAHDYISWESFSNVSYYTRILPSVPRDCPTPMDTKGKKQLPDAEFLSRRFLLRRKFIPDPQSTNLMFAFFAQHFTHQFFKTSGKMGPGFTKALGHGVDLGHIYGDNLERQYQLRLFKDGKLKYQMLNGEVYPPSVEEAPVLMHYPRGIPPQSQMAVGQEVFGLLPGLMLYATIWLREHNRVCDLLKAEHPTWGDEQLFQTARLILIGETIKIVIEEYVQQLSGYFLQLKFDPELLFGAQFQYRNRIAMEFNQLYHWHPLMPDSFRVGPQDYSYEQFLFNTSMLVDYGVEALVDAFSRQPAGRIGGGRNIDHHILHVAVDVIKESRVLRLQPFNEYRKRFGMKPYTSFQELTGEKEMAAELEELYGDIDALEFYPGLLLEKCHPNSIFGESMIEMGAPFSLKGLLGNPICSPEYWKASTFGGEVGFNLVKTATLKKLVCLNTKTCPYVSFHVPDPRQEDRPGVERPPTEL
In words: Inhibition of ovine COX1 assessed as reduction in PGH2 production using arachidonic acid substrate by enzyme immunoassay. The essentials:
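Ovine COX-1 with heme in 0.1 M Tris-HCl pH 8.0 containing 5 mM EDTA and 2 mM phenol. Test compound given at […] final, from DMSO stock. Preincubated 5 min at 37 °C, then arachidonic acid added; stopped with 1 M HCl after 2 min. PGH2 reduced to PGF2a by stannous chloride, measured by competitive EIA at 410 nm. IC50 from concentration-inhibition curve, duplicate determinations.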

By IC50 is commonly meant the concentration that inhibits the measured activity by half. As for `Cc1nn(-c2ccccc2)c(SCCO)c1/C=N/Nc1nc2ccccc2nc1O`, the half-maximal inhibitory concentration (IC50) in the assay on HepG2 [1] was found to be 23.4 µM; with MCF7 [2], 11.3 µM. The Activity with HepG2 [3] was 78%; in the assay with MCF7 [4], 82%.

For the compound `Cc1nn(-c2ccccc2)c(N2CCN(S(=O)(=O)c3ccccc3)CC2)c1/C=N/Nc1nc2ccccc2nc1O`, the results for the IC50 in the assay with HepG2 [1] and in the assay on MCF7 [2] were 28.1 µM and 26.2 µM, respectively. The results for the Activity with HepG2 [3] and in the assay on MCF7 [4] were 19% and 12%, respectively.

Turning to `CC(=O)N1CCN(c2c(/C=N/Nc3nc4ccccc4nc3O)c(C)nn2-c2ccccc2)CC1`, the 50% inhibitory concentration (IC50) in the assay on HepG2 [1] is 11 µM; with MCF7 [2], 18 µM; in assay [5] it was over 50 µM. In addition, the Activity with HepG2 [3] is 80%.

As to `Cc1nn(-c2ccccc2)c(Cl)c1/C=N/Nc1nc2ccccc2[nH]c1=O`, the results for the IC50 (in the assay on HepG2 [1]; in the assay on MCF7 [2]; in assay [5]) were 19.6 µM, 25.2 µM and over 50 µM, respectively. For the same compound, the Activity turned out to be 79% in the assay on HepG2 [3] and 34% with MCF7 [4].

Regarding `Cc1nn(-c2ccc([N+](=O)[O-])cc2)c(Cl)c1/C=N/Nc1nc2ccccc2[nH]c1=O`, the half-inhibitory concentration (IC50) with HepG2 [1] turned out to be 34.2 µM; in the assay with MCF7 [2] it was 20.7 µM. Further, the figures for the Activity in the assay with HepG2 [3] and with MCF7 [4] were 39% and 40%, respectively.

As for `Cc1nn(-c2ccccc2)c(N2CCNCC2)c1/C=N/Nc1nc2ccccc2nc1O`, the half-inhibitory concentration (IC50) with HepG2 [1] is 38.1 µM; with MCF7 [2], 16.3 µM; in assay [5], over 50 µM. In addition, the Activity came out at 20% with HepG2 [3] and 66% with MCF7 [4].

As for `Cc1nn(-c2ccccc2)c(OC2CCCC2)c1/C=N/Nc1nc2ccccc2nc1O`, the IC50 in the assay on HepG2 [1] was 36.5 µM; with MCF7 [2], 31.5 µM; in assay [5] it was over 50 µM. The Activity in the assay on HepG2 [3] was determined as 40%; in the assay on MCF7 [4], 16.5%.

Consider `Cc1nn(-c2ccccc2)c(N2CCOCC2)c1/C=N/Nc1nc2ccccc2nc1O`, for which the IC50 in the assay with HepG2 [1] was 11 µM; in the assay on MCF7 [2], 9.28 µM; in assay [5], over 50 µM. In addition, the Activity stood at 84% with HepG2 [3] and 85% in the assay with MCF7 [4].

Consider `Cc1nn(-c2ccccc2)c(N2CCN(C)CC2)c1/C=N/Nc1nc2ccccc2nc1O`, for which the results for the IC50 (with HepG2 [1]; with MCF7 [2]; in assay [5]) were 11.4 µM, 10 µM and over 50 µM, respectively. Further, the Activity in the assay on HepG2 [3] and in the assay with MCF7 [4] was 83% in each case.

For the compound `Cc1nn(-c2ccccc2)c(N(C)C)c1/C=N/Nc1nc2ccccc2nc1O`, the IC50 with HepG2 [1] was 31.5 µM; in the assay with MCF7 [2], 18 µM; in assay [5], over 50 µM. Also, the Activity in the assay with HepG2 [3] was 73%; with MCF7 [4], 62%.

With `Cc1nn(-c2ccccc2)c(N2CCN(S(=O)(=O)c3ccccc3[N+](=O)[O-])CC2)c1/C=N/Nc1nc2ccccc2nc1O`, the IC50 with HepG2 [1] worked out at 32.2 µM; with MCF7 [2], 14.3 µM. The Activity with HepG2 [3] is 13%; with MCF7 [4], 37%.

As for `Cc1nn(-c2ccccc2)c(SCC(=O)O)c1/C=N/Nc1nc2ccccc2nc1O`, the figures for the concentration for half-maximal inhibition (IC50) with HepG2 [1] and in the assay with MCF7 [2] were 40.6 µM and 33.6 µM, respectively. Moreover, the Activity with HepG2 [3] worked out at 22%; in the assay with MCF7 [4], 4%.

For `Cc1nn(-c2ccccc2)c(N2CCCCC2)c1/C=N/Nc1nc2ccccc2nc1O`, the results for the IC50 (with HepG2 [1]; in the assay with MCF7 [2]; in assay [5]) were 18.1 µM, 12.8 µM and over 50 µM, respectively. Moreover, the Activity in the assay with HepG2 [3] is 75%; in the assay on MCF7 [4] it was 74%.

(Values after ChEMBL document CHEMBL3352187, “Design, synthesis and molecular docking study of novel quinoxalin-2(1H)-ones as anti-tumor active agents with inhibition of tyrosine kinase receptor and studying their cyclooxygenase-2 activity” (Eur J Med Chem, 2014).)
